This is an account of results in ChEMBL document CHEMBL3045285, “Synthesis and insecticidal activities of novel anthranilic diamides containing modified N-pyridylpyrazoles” (2010).

The mortality is the share of the test organisms that died.

Holding throughout (format): functional
Assay [1] has as its system Mythimna separata. Description: Insecticidal activity against fourth-instar larval stage of Mythimna separata (Oriental armyworm) in compound pretreated Zea mays L. Tangyu 10 leaves assessed as mortality at 100 mg/l at 25 +/-1 degC after 2 days. The gist of the method:
(§1)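 Greenhouse-reared fourth-instar oriental armyworm larvae. Corn (Tangyu 10) leaves laid on moist filter paper in Petri dishes, sprayed with test solution (200 mg/L solution diluted in distilled water), then air-dried. Ten larvae per dish. Held at 25 ± 1 °C; mortality scored dead/alive 2 days post-treatment. Triplicate treatments, Abbott-corrected, 0–100 scale.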

The test system of assay [2] is Mythimna separata. Description: Insecticidal activity against fourth-instar larval stage of Mythimna separata (Oriental armyworm) in compound pretreated Zea mays L. Tangyu 10 leaves assessed as mortality at 200 mg/l at 25 +/-1 degC after 2 days. The method, boiled down:
as §1

Assay [3] concerns Mythimna separata. Kind of assay: Insecticidal activity against fourth-instar larval stage of Mythimna separata (Oriental armyworm) in compound pretreated Zea mays L. Tangyu 10 leaves assessed as mortality at 20 mg/l at 25 +/-1 degC after 2 days. The gist of the method: as §1
The subject of assay [4] is Mythimna separata. Kind of assay: Insecticidal activity against fourth-instar larval stage of Mythimna separata (Oriental armyworm) in compound pretreated Zea mays L. Tangyu 10 leaves assessed as mortality at 50 mg/l at 25 +/-1 degC after 2 days. The method, boiled down:
as §1

Consider `CNC(=O)c1cc(Cl)cc(C)c1NC(=O)c1cc(CNS(C)(=O)=O)nn1-c1ncccc1Cl`, for which the mortality at 100 µg/mL in assay [1] stood at 60%. For the same compound, in assay [2], the mortality at 200 µg/mL was 100%.

In the case of `CNC(=O)c1cc(Cl)cc(C)c1NC(=O)c1cc(CNC(=O)c2ccccc2)nn1-c1ncccc1Cl`, the mortality at 200 µg/mL in assay [2] was found to be 20%.

As for `CNC(=O)c1cc(Cl)cc(C)c1NC(=O)c1cc(CNC(C)=O)nn1-c1ncccc1Cl`, in assay [3], the mortality at 20 µg/mL was 0%. For the same compound, in assay [4], the mortality at 50 µg/mL is 100%. Also, the mortality at 100 µg/mL in assay [1] worked out at 100%. Also, in assay [2], the mortality at 200 µg/mL was 100%.

In the case of `CNC(=O)c1cc(Cl)cc(C)c1NC(=O)c1cc(CN)nn1-c1ncccc1Cl`, the mortality at 200 µg/mL in assay [2] was found to be 20%.

For the compound `CNC(=O)c1cc(Cl)cc(C)c1NC(=O)c1cc(C=O)nn1-c1ncccc1Cl`, the mortality at 100 µg/mL in assay [1] amounted to 40%. Besides, in assay [2], the mortality at 200 µg/mL amounted to 100%.

For the compound `CNC(=O)c1cc(Cl)cc(C)c1NC(=O)c1cc(CO)nn1-c1ncccc1Cl`, the mortality at 20 µg/mL in assay [3] came to 60%. In addition, the mortality at 50 µg/mL in assay [4] is 100%. Besides, the mortality at 100 µg/mL in assay [1] came out at 100%. In assay [2], the mortality at 200 µg/mL was 100%.

Regarding `CNC(=O)c1cc(Cl)cc(C)c1NC(=O)c1cc(COC(=O)c2ccccc2)nn1-c1ncccc1Cl`, in assay [3], the mortality at 20 µg/mL is 40%. The mortality at 50 µg/mL in assay [4] was 100%. Moreover, the mortality at 100 µg/mL in assay [1] is 100%. Moreover, the mortality at 200 µg/mL in assay [2] is 100%.

Regarding `CNC(=O)c1cc(Cl)cc(C)c1NC(=O)c1cc(COC(=O)COC(C)=O)nn1-c1ncccc1Cl`, in assay [3], the mortality at 20 µg/mL came to 40%. Further, in assay [4], the mortality at 50 µg/mL is 100%. Moreover, in assay [1], the mortality at 100 µg/mL was determined as 100%. Moreover, in assay [2], the mortality at 200 µg/mL is 100%.

For the compound `CNC(=O)c1cc(Cl)cc(C)c1NC(=O)c1cc(COC(=O)CCCCl)nn1-c1ncccc1Cl`, the mortality at 20 µg/mL in assay [3] was 60%. Also, in assay [4], the mortality at 50 µg/mL came to 100%. The mortality at 100 µg/mL in assay [1] stood at 100%. The mortality at 200 µg/mL in assay [2] came to 100%.

`CNC(=O)c1cc(Cl)cc(C)c1NC(=O)c1cc(COC(=O)C(F)(F)F)nn1-c1ncccc1Cl`: the mortality at 20 µg/mL in assay [3] turned out to be 20%. The mortality at 50 µg/mL in assay [4] worked out at 100%. In addition, the mortality at 100 µg/mL in assay [1] is 100%. The mortality at 200 µg/mL in assay [2] turned out to be 100%.

Take `CNC(=O)c1cc(Cl)cc(C)c1NC(=O)c1cc(COS(=O)(=O)c2ccc(C)cc2)nn1-c1ncccc1Cl`: the mortality at 20 µg/mL in assay [3] is 80%. Also, in assay [4], the mortality at 50 µg/mL turned out to be 100%. Also, the mortality at 100 µg/mL in assay [1] was 100%. In assay [2], the mortality at 200 µg/mL worked out at 100%.

For `CNC(=O)c1cc(Cl)cc(C)c1NC(=O)c1cc(COS(C)(=O)=O)nn1-c1ncccc1Cl`, the mortality at 20 µg/mL in assay [3] was 40%. Besides, in assay [4], the mortality at 50 µg/mL came out at 100%. The mortality at 100 µg/mL in assay [1] worked out at 100%. The mortality at 200 µg/mL in assay [2] was found to be 100%.

In the case of `CCCNC(=O)c1cccc(C)c1NC(=O)c1cc(COC(C)=O)nn1-c1ncccc1Cl`, the mortality at 20 µg/mL in assay [3] amounted to 40%. The mortality at 50 µg/mL in assay [4] came to 100%. For the same compound, the mortality at 100 µg/mL in assay [1] stood at 100%. Also, in assay [2], the mortality at 200 µg/mL amounted to 100%.

Turning to `CC(=O)OCc1cc(C(=O)Nc2c(C)cccc2C(=O)NC2CC2)n(-c2ncccc2Cl)n1`, in assay [3], the mortality at 20 µg/mL came to 40%. For the same compound, the mortality at 50 µg/mL in assay [4] was 100%. Besides, in assay [1], the mortality at 100 µg/mL was 100%. For the same compound, the mortality at 200 µg/mL in assay [2] stood at 100%.

With `CNC(=O)c1cccc(C)c1NC(=O)c1cc(COC(C)=O)nn1-c1ncccc1Cl`, in assay [1], the mortality at 100 µg/mL was 60%. Further, the mortality at 200 µg/mL in assay [2] was determined as 100%.

For `CC(=O)OCc1cc(C(=O)Nc2c(C)cc(Cl)cc2C(=O)NCc2ccccc2)n(-c2ncccc2Cl)n1`, the mortality at 20 µg/mL in assay [3] stood at 40%. For the same compound, the mortality at 50 µg/mL in assay [4] is 100%. Further, the mortality at 100 µg/mL in assay [1] worked out at 100%. Further, the mortality at 200 µg/mL in assay [2] turned out to be 100%.

On to `CONC(=O)c1cc(Cl)cc(C)c1NC(=O)c1cc(COC(C)=O)nn1-c1ncccc1Cl`, for which the mortality at 100 µg/mL in assay [1] worked out at 0%. Further, the mortality at 200 µg/mL in assay [2] stood at 100%.

For `CCCCNC(=O)c1cc(C(=O)Nc2c(C)cc(Cl)cc2C(=O)NC)n(-c2ncccc2Cl)n1`, in assay [3], the mortality at 20 µg/mL was found to be 20%. Moreover, the mortality at 50 µg/mL in assay [4] came out at 100%. Moreover, the mortality at 100 µg/mL in assay [1] was 100%. For the same compound, the mortality at 200 µg/mL in assay [2] is 100%.

On to `CNC(=O)c1cc(Cl)cc(C)c1NC(=O)c1cc(C(=O)NC2CCCCC2)nn1-c1ncccc1Cl`, for which the mortality at 200 µg/mL in assay [2] is 0%.

As to `CCCCNC(=O)c1cc(Cl)cc(C)c1NC(=O)c1cc(C(=O)NC)nn1-c1ncccc1Cl`, in assay [1], the mortality at 100 µg/mL is 20%. In addition, the mortality at 200 µg/mL in assay [2] turned out to be 100%.

Turning to `CNC(=O)c1cc(C(=O)Nc2c(C)cc(Cl)cc2C(=O)NCc2ccccc2)n(-c2ncccc2Cl)n1`, in assay [1], the mortality at 100 µg/mL turned out to be 60%. The mortality at 200 µg/mL in assay [2] is 100%.

On to `CNC(=O)c1cc(C(=O)Nc2c(C)cc(Cl)cc2C(=O)NOC)n(-c2ncccc2Cl)n1`, for which the mortality at 200 µg/mL in assay [2] was 0%.

For the compound `CNC(=O)c1cc(C(=O)Nc2c(C)cc(Cl)cc2C(=O)NC(C)C)n(-c2ncccc2Cl)n1`, the mortality at 100 µg/mL in assay [1] turned out to be 60%. Besides, the mortality at 200 µg/mL in assay [2] was found to be 100%.

Regarding `CNC(=O)c1cc(C(=O)Nc2c(C)cc(Cl)cc2C(=O)NC)n(-c2ncccc2Cl)n1`, the mortality at 100 µg/mL in assay [1] was determined as 60%. Further, the mortality at 200 µg/mL in assay [2] worked out at 100%.

For `CNC(=O)c1cc(Cl)cc(C)c1NC(=O)c1cc(C(=O)OC2CCCCC2)nn1-c1ncccc1Cl`, in assay [1], the mortality at 100 µg/mL amounted to 40%. For the same compound, the mortality at 200 µg/mL in assay [2] came out at 100%.

In the case of `CNC(=O)c1cc(Cl)cc(C)c1NC(=O)c1cc(C(=O)OCc2ccccc2)nn1-c1ncccc1Cl`, in assay [1], the mortality at 100 µg/mL turned out to be 40%. Also, the mortality at 200 µg/mL in assay [2] stood at 100%.

Take `CNC(=O)c1cc(Cl)cc(C)c1NC(=O)c1cc(C(=O)OC(C)C)nn1-c1ncccc1Cl`: in assay [2], the mortality at 200 µg/mL stood at 80%.

`CCOC(=O)c1cc(C(=O)Nc2c(C)cc(Cl)cc2C(=O)NCc2ccccc2)n(-c2ncccc2Cl)n1`: the mortality at 200 µg/mL in assay [2] came out at 20%.

`CCOC(=O)c1cc(C(=O)Nc2c(C)cccc2C(=O)NC(C)C)n(-c2ncccc2Cl)n1`: the mortality at 50 µg/mL in assay [4] worked out at 60%. Moreover, the mortality at 100 µg/mL in assay [1] was determined as 100%. Further, in assay [2], the mortality at 200 µg/mL stood at 100%.

For the compound `CCCNC(=O)c1cccc(C)c1NC(=O)c1cc(C(=O)OCC)nn1-c1ncccc1Cl`, the mortality at 50 µg/mL in assay [4] came out at 60%. The mortality at 100 µg/mL in assay [1] turned out to be 100%. The mortality at 200 µg/mL in assay [2] stood at 100%.

Regarding `CCCCOC(=O)c1cc(C(=O)Nc2c(C)cc(Cl)cc2C(=O)NC)n(-c2ncccc2Cl)n1`, in assay [2], the mortality at 200 µg/mL worked out at 80%.

Take `CCOC(=O)c1cc(C(=O)Nc2c(C)cc(Cl)cc2C(=O)NC(C)C)n(-c2ncccc2Cl)n1`: the mortality at 200 µg/mL in assay [2] stood at 70%.

For `CCOC(=O)c1cc(C(=O)Nc2c(C)cc(Cl)cc2C(=O)NC(C)(C)C)n(-c2ncccc2Cl)n1`, the mortality at 50 µg/mL in assay [4] was determined as 70%. Besides, the mortality at 100 µg/mL in assay [1] was found to be 100%. The mortality at 200 µg/mL in assay [2] was determined as 100%.

Turning to `CCOC(=O)c1cc(C(=O)Nc2c(C)cc(Cl)cc2C(=O)NC2CC2)n(-c2ncccc2Cl)n1`, the mortality at 50 µg/mL in assay [4] amounted to 80%. Further, the mortality at 100 µg/mL in assay [1] stood at 100%. The mortality at 200 µg/mL in assay [2] amounted to 100%.

As for `CCOC(=O)c1cc(C(=O)Nc2c(C)cc(Cl)cc2C(=O)NOC)n(-c2ncccc2Cl)n1`, the mortality at 200 µg/mL in assay [2] was 50%.

For the compound `CCOC(=O)c1cc(C(=O)Nc2c(C)cc(Cl)cc2C(=O)NC)n(-c2ncccc2Cl)n1`, the mortality at 200 µg/mL in assay [2] is 80%.
